Reference: ChEMBL document CHEMBL1126202, “Dual-action penems and carbapenems” (J Med Chem, 1992)

Assays:
[1] = test system: Bacteroides thetaiotaomicron; experiment: In vitro antibacterial activity against Bacteroides thetaiotaomicron 62B; format: functional
Summary of the method: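 Anaerobic MICs were determined in microtiter plates in Schaedler's broth supplemented with coenzyme I and hemin. Incubation was under an oxygen-free hydrogen-carbon dioxide atmosphere.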

Bacteroides fragilis [2] = experiment: In vitro antibacterial activity against Bacteroides fragilis F117A; format: functional
Summary of the method: (§1)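 MIC by broth dilution in microtiter plates, run in an oxygen-free hydrogen–carbon dioxide atmosphere. Medium: Schaedler's broth with coenzyme I and hemin added.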

Clostridioides difficile [3] = experiment: In vitro antibacterial activity against Clostridium difficile 651; format: functional
Clostridium perfringens = experiment: In vitro antibacterial activity against Clostridium perfringens 13424; format: functional; summary of the method: as §1
Bacteroides fragilis [4] = experiment: In vitro antibacterial activity against bacteroides fragilis S2; format: functional
Summary of the method: (§2)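 Anaerobic MIC, run in microtiter plates in Schaedler's broth supplemented with coenzyme I and hemin. Incubated in an oxygen-free hydrogen–carbon dioxide atmosphere.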

Hathewaya histolytica = experiment: In vitro antibacterial activity against clostridium histolyticum 503-86; format: functional; summary of the method: as §2
Escherichia coli [5] = experiment: In vitro antibacterial activity against Escherichia coli 25922; format: functional
Summary of the method: (§3)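 MIC was determined by agar dilution on Mueller-Hinton agar. Serial 2-fold aqueous dilutions were diluted 10-fold in agar to give final concentrations of 128 to 0.0156 μg/mL. Plates were inoculated by Steers replicator with overnight broth cultures diluted 100-fold.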

Escherichia coli [6] = experiment: In vitro antibacterial activity against Escherichia coli 257; format: functional
Escherichia coli [7] = experiment: In vitro antibacterial activity against Escherichia coli TEM-1 (constitutive beta-lactamase producer); format: functional; summary of the method: as §3
Escherichia coli [8] = experiment: Concentration inhibiting [14C]- Penicillin G binding to Escherichia coli UB1005 PBP4 (penicillin binding protein) 49 kDa; format: functional
Summary of the method: (§4)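 Solubilized membranes from sonicated E. coli UB1005 were used as the PBP source. Inhibition of [14C]penicillin G binding to the PBPs was measured.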

Enterobacter cloacae = experiment: In vitro antibacterial activity against enterobacter cloacae P99 (constitutive beta-lactamase producer); format: functional; summary of the method: as §3
Proteus mirabilis = experiment: In vitro antibacterial activity against Proteus mirabilis 90; format: functional
Summary of the method: (§5)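 Proteus MICs were determined by agar dilution on Mueller-Hinton agar containing 3% agar. Serial 2-fold dilutions gave final concentrations of 128 to 0.0156 μg/mL. Plates were replicator-inoculated with 100-fold-diluted overnight broth cultures.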

Pseudomonas aeruginosa [9] = experiment: In vitro antibacterial activity against Pseudomonas aeruginosa 18SH (constitutive beta-lactamase producer); format: functional; summary of the method: as §3
[10] = molecular target: Penicillin-binding protein 2 (Staphylococcus aureus) (UniProt Q53729); experiment: Concentration inhibiting [14C]- Penicillin G binding to Staphylococcus aureus ATCC 29213 Penicillin binding protein 2, 80 kDa
[11] = molecular target: T1, Peptidoglycan D,D-transpeptidase MrdA (Escherichia coli K-12) (UniProt P0AD65); experiment: Concentration inhibiting [14C]- Penicillin G binding to Escherichia coli UB1005 PBP2 (penicillin binding protein) 66 kDa; summary of the method: as §4
T1 sequence (whole entry): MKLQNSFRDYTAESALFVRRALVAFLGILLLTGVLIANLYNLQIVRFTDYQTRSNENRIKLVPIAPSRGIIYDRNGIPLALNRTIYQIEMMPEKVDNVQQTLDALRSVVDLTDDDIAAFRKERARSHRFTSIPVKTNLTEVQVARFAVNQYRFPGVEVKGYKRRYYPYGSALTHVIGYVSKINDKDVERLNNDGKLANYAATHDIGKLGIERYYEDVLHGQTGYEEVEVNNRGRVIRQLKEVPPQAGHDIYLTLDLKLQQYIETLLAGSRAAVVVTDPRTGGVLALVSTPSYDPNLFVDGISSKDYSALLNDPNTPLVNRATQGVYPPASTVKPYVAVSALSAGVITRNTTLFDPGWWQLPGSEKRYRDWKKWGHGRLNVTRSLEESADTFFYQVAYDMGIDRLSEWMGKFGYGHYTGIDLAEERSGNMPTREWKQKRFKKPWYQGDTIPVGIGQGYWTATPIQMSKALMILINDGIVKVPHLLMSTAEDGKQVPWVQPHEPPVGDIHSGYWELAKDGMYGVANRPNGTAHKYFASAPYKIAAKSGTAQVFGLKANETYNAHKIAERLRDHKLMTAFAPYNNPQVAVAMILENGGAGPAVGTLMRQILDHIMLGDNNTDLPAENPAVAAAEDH

Pseudomonas aeruginosa [12] = experiment: In vitro antibacterial activity against Pseudomonas aeruginosa 8780; format: functional; summary of the method: as §3
Proteus vulgaris = experiment: In vitro antibacterial activity against proteus vulgaris ATCC 6380 (constitutive beta-lactamase producer); format: functional; summary of the method: as §5
Staphylococcus aureus [13] = experiment: In vitro antibacterial activity against Staphylococcus aureus 67(methicillin resistant); format: functional
Summary of the method: (§6)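 MIC by agar dilution on Mueller-Hinton agar. Compounds were serially 2-fold diluted in water, final 128 to 0.0156 μg/mL in agar. Inoculum: overnight broth culture diluted 100-fold, applied with a Steers replicator.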

Staphylococcus aureus [14] = experiment: In vitro antibacterial activity against Staphylococcus aureus 753 (constitutive beta-lactamase producer); format: functional; summary of the method: as §6
Streptococcus pyogenes = experiment: In vitro antibacterial activity against Streptococcus pyogenes 4; format: functional
Summary of the method: (§7)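 Streptococcal MICs were determined by agar dilution on brain heart infusion agar supplemented with 20 units/mL bovine liver catalase. Final concentrations were 128 to 0.0156 μg/mL from 2-fold dilutions. Inocula were overnight broth cultures diluted 100-fold, applied by Steers replicator.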

Serratia marcescens = experiment: In vitro antibacterial activity against serratia marcescens SM (constitutive beta-lactamase producer); format: functional; summary of the method: as §3
Staphylococcus aureus [15] = experiment: In vitro antibacterial activity against staphylococcus aureus smith; format: functional; summary of the method: as §3
Streptococcus pneumoniae = experiment: In vitro antibacterial activity against streptococcus pneumoniae 6301; format: functional; summary of the method: as §7
Citrobacter freundii = experiment: In vitro antibacterial activity against citrobacter freundii BS-16 (constitutive beta-lactamase producer); format: functional; summary of the method: as §3
Clostridioides difficile [16] = experiment: In vitro antibacterial activity against Clostridium difficile 701; format: functional
Escherichia coli [17] = experiment: In vitro antibacterial activity against Escherichia coli UB1005 (nalidixic acid-resistant strain); format: functional; summary of the method: as §3
[18] = molecular target: Penicillin-binding protein 1A (Escherichia coli K-12) (UniProt P02918); experiment: Concentration inhibiting [14C]- Penicillin G binding to Escherichia coli UB1005 PBP1a (penicillin binding protein) 90 kDa
Sequence of Penicillin-binding protein 1A (Escherichia coli K-12) (P02918 whole entry, looked up): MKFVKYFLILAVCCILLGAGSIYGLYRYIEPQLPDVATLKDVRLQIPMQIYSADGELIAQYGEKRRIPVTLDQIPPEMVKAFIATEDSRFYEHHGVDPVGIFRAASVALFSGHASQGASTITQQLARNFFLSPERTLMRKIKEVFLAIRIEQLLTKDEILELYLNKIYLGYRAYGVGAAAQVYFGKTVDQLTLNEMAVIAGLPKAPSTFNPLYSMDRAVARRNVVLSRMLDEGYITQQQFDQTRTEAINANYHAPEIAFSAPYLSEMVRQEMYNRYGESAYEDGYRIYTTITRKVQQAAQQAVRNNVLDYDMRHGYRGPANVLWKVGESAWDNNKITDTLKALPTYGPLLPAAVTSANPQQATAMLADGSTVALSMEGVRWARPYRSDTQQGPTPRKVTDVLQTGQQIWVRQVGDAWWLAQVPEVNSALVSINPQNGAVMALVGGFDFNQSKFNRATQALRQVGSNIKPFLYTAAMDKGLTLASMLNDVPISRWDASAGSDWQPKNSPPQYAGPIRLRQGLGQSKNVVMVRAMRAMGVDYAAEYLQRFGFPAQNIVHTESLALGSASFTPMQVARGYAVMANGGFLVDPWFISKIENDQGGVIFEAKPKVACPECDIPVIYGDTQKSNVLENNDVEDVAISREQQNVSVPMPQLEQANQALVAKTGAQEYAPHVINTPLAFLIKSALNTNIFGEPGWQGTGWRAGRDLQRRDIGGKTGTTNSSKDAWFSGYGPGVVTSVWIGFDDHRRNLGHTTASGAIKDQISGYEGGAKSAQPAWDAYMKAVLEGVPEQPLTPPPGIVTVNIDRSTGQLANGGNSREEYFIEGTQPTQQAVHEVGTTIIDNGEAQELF

Compound: C[C@@H](O)[C@H]1C(=O)N2C(C(=O)[O-])=C(COC(=O)N3CCN(c4cc5c(cc4F)c(=O)c(C(=O)O)cn5C4CC4)CC3)S[C@H]12.[Na+]
- MIC [1]: 16 µg/mL
- MIC (Bacteroides fragilis [2]): 1 µg/mL
- MIC (Clostridioides difficile [3]): 4 µg/mL
- MIC (Clostridium perfringens): 0.25 µg/mL
- MIC (Bacteroides fragilis [4]): 16 µg/mL
- MIC (Hathewaya histolytica): 0.25 µg/mL
- MIC (Escherichia coli [5]): 0.06 µg/mL
- MIC (Escherichia coli [6]): 0.0625 µg/mL
- MIC (Escherichia coli [7]): 0.0625 µg/mL
- IC90 (Escherichia coli [8]): > 100 µg/mL
- MIC (Enterobacter cloacae): 0.0625 µg/mL
- MIC (Proteus mirabilis): 1 µg/mL
- MIC (Pseudomonas aeruginosa [9]): 1 µg/mL
- IC90 [10]: 2 µg/mL
- IC90 [11]: 30 µg/mL
- MIC (Pseudomonas aeruginosa [12]): 2 µg/mL
- MIC (Proteus vulgaris): 0.0625 µg/mL
- MIC (Staphylococcus aureus [13]): 4 µg/mL
- MIC (Staphylococcus aureus [14]): 4 µg/mL
- MIC (Streptococcus pyogenes): 0.0313 µg/mL
- MIC (Serratia marcescens): 0.25 µg/mL
- MIC (Staphylococcus aureus [15]): 0.125 µg/mL
- MIC (Streptococcus pneumoniae): 0.0313 µg/mL
- MIC (Citrobacter freundii): 0.125 µg/mL
- MIC (Clostridioides difficile [16]): 8 µg/mL
- MIC (Escherichia coli [17]): 4 µg/mL
- IC90 [18]: 2 µg/mL

Compound: C[C@@H](O)[C@H]1C(=O)N2C(C(=O)[O-])=C(CO)S[C@H]12.[Na+]
- MIC [1]: 0.125 µg/mL
- MIC (Bacteroides fragilis [2]): 64 µg/mL
- MIC (Clostridium perfringens): 0.5 µg/mL
- MIC (Escherichia coli [6]): 4 µg/mL
- MIC (Escherichia coli [7]): 4 µg/mL
- IC90 (Escherichia coli [8]): > 100 µg/mL
- MIC (Proteus mirabilis): 8 µg/mL
- MIC (Pseudomonas aeruginosa [9]): 8 µg/mL
- IC90 [11]: 30 µg/mL
- MIC (Pseudomonas aeruginosa [12]): 64 µg/mL
- MIC (Staphylococcus aureus [13]): > 64 µg/mL
- MIC (Streptococcus pyogenes): 0.125 µg/mL
- MIC (Staphylococcus aureus [15]): 0.25 µg/mL
- MIC (Clostridioides difficile [16]): 2 µg/mL

Compound: C[C@@H](O)[C@H]1C(=O)N2C(C(=O)[O-])=C(COC(=O)c3cn(CCF)c4c(F)c(N5CCN(C)CC5)c(F)cc4c3=O)S[C@H]12.[Na+]
- MIC [1]: 4 µg/mL
- MIC (Clostridioides difficile [3]): 0.5 µg/mL
- MIC (Clostridium perfringens): < 0.125 µg/mL
- MIC (Bacteroides fragilis [4]): < 0.125 µg/mL
- MIC (Hathewaya histolytica): < 0.125 µg/mL
- MIC (Escherichia coli [5]): 0.25 µg/mL
- MIC (Escherichia coli [6]): 0.25 µg/mL
- MIC (Escherichia coli [7]): 0.5 µg/mL
- IC90 (Escherichia coli [8]): > 100 µg/mL
- MIC (Enterobacter cloacae): 0.5 µg/mL
- MIC (Proteus mirabilis): 1 µg/mL
- IC90 [10]: 0.5 µg/mL
- IC90 [11]: 10 µg/mL
- MIC (Pseudomonas aeruginosa [12]): 16 µg/mL
- MIC (Proteus vulgaris): 0.25 µg/mL
- MIC (Staphylococcus aureus [13]): 1 µg/mL
- MIC (Staphylococcus aureus [14]): 2 µg/mL
- MIC (Streptococcus pyogenes): < 0.0156 µg/mL
- MIC (Serratia marcescens): 0.5 µg/mL
- MIC (Staphylococcus aureus [15]): 0.125 µg/mL
- MIC (Streptococcus pneumoniae): < 0.0156 µg/mL
- MIC (Citrobacter freundii): 0.5 µg/mL
- MIC (Clostridioides difficile [16]): 1 µg/mL
- MIC (Escherichia coli [17]): 2 µg/mL
- IC90 [18]: 2 µg/mL
